Data taken from ChEMBL document CHEMBL3525976, “An unusual metabolic pathway of sipoglitazar, a novel antidiabetic agent: cytochrome P450-catalyzed oxidation of sipoglitazar acyl glucuronide” (Drug Metab Dispos, 2012).

How the values were obtained:
[1] = Drug level in human hepatic microsomes treated with 10 uM of [14C]Sipoglitazar after 6 hrs by LC-MS and LC-MS/MS analysis in presence of NADPH; assay type: ADME, Liver
[2] = Drug level in human hepatic microsomes treated with 10 uM of [14C]Sipoglitazar after 6 hrs by LC-MS and LC-MS/MS analysis in presence of UDPGA; assay type: ADME, Liver
Hepatocyte = assay: Drug level in cryopreserved primary human hepatocytes treated with 10 uM of [14C]Sipoglitazar after 6 hrs by LC-MS and LC-MS/MS analysis; assay type: ADME, cell-based
Summary of the method: (§1)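 Cryopreserved human hepatocytes suspended in DMEM at 3 x 10⁵ viable cells/well with 10 μmol/L [14C]sipoglitazar, 37°C, 6 h. Stopped with acetonitrile and centrifuged; supernatant run on radio-HPLC (ODS column, acetonitrile/water/TFA gradient). Metabolites expressed as % of total radioactivity. Means of duplicates.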

[3] = Drug level in human hepatic microsomes treated with 10 uM of [14C]Sipoglitazar after 6 hrs by LC-MS and LC-MS/MS analysis in presence of NADPH and UDPGA; assay type: ADME, Liver
[4] = Drug level in human hepatic microsomes treated with 100 uM of [14C]Sipoglitazar after 4 hrs by HPLC analysis in presence of UDPGA; assay type: ADME, Liver
Summary of the method: (§2)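 Preparative glucuronidation: [14C]sipoglitazar 100 μmol/L with human liver microsomes (2 mg protein/mL) and UDPGA 5 mmol/L, 37°C, 4 h. Supernatant concentrated under nitrogen, then separated by radio-HPLC on ODS columns at 40°C or 4°C with acetonitrile/water/TFA gradient to resolve the glucuronide isomers.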

[5] = Chemical stability of the compound in acetate buffer at pH 4.4 at 10 uM up to 4 hrs; assay type: physicochemical; conditions: pH 4.4, 4 h
Summary of the method: (§3)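 [14C]glucuronide isomer (G1 or G2) at 10 μmol/L final, incubated at 37°C in 50 mmol/L potassium phosphate buffer (pH 7.4), acetate buffer (pH 4.4), rat bile or human plasma. Samples taken at 0, 5, 30 min and 1, 2, 4 h (G1) or 0, 1, 2, 4 h (G2). Reaction stopped with equal-volume acetonitrile and centrifuged. Supernatant analysed by radio-HPLC. Each species reported as % of total radioactivity.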

[6] = Chemical stability of the compound in potassium phosphate buffer at pH 7.4 assessed as formation of sipoglitazar at 10 uM up to 4 hrs; assay type: physicochemical; conditions: pH 7.4, 4 h; summary of the method: as §3
[7] = Stability of the compound in rat bile assessed as formation of sipoglitazar at 10 uM up to 4 hrs; assay type: ADME, tissue-based; summary of the method: as §3
Plasma [8] = assay: Stability of the compound in human plasma assessed as formation of sipoglitazar at 10 uM up to 4 hrs; assay type: ADME, cell-free; summary of the method: as §3
[9] = Drug metabolism in human hepatic microsomes assessed as formation of sipoglitazar at 10 uM after 10 mins by HPLC analysis in presence of NADPH; assay type: ADME, Liver, Microsome
Summary of the method: (§4)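 Human liver microsomes (1 mg protein/mL), 10 μmol/L [14C]glucuronide isomer, 5 mmol/L MgCl2, with or without NADPH-generating system (5 mmol/L G6P, 0.5 mmol/L β-NADP+, 1.5 U/mL G6PDH) in 50 mmol/L KPB. Incubated 37°C, 10 min. Acetonitrile quench, then radio-HPLC.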

[10] = Chemical stability of the compound in potassium phosphate buffer at pH 7.4 assessed as formation of alpha-2-O-acyl glucuronide conjugate of sipoglitazar at 10 uM up to 4 hrs; assay type: physicochemical; conditions: pH 7.4, 4 h; summary of the method: as §3
[11] = Stability of the compound in rat bile assessed as formation of alpha-2-O-acyl glucuronide conjugate of sipoglitazar at 10 uM up to 4 hrs; assay type: ADME, tissue-based; summary of the method: as §3
Plasma [12] = assay: Stability of the compound in human plasma assessed as formation of alpha-2-O-acyl glucuronide conjugate of sipoglitazar at 10 uM up to 4 hrs; assay type: ADME, cell-free; summary of the method: as §3
[13] = Drug metabolism in human hepatic microsomes assessed as formation of 3-(3-hydroxy-1-{4-[(2-phenyl-1,3-thiazol-4-yl)methoxy]benzyl}-1H-pyrazol-4-yl)propanoic acid at 10 uM after 10 mins by HPLC analysis in presence of NADPH; assay type: ADME, Liver, Microsome; summary of the method: as §4
Cytochrome P450 2C8 = biological target: T1, Cytochrome P450 2C8 (Homo sapiens, UniProt P10632); assay: Drug metabolism in […] assessed as CYP2C8-mediated formation of 3-(3-hydroxy-1-{4-[(2-phenyl-1,3-thiazol-4-yl)methoxy]benzyl}-1H-pyrazol-4-yl)propanoic acid at 10 uM after 15 mins by HPLC analysis in presence of NADPH; conditions: 0.25 h
T1 sequence (P10632 whole entry): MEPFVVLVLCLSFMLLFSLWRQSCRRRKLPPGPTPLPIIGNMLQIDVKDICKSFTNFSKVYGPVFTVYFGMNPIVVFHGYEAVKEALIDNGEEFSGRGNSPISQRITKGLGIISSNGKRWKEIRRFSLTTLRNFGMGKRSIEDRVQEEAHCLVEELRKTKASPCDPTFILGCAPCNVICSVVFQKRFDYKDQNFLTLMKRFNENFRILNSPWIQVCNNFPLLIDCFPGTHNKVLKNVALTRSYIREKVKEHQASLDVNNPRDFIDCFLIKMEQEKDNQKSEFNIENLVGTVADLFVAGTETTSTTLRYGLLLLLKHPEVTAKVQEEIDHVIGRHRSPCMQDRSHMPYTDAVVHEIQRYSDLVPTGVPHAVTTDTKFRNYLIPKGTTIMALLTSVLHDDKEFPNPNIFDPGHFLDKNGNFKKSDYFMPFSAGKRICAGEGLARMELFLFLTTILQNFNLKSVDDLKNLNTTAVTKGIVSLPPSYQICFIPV
Summary of the method: (§5)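 Recombinant CYP-expressing microsomes (80 pmol P450/mL) with 10 μmol/L [14C]glucuronide substrate, 5 mmol/L MgCl2 and NADPH-generating system (5 mmol/L glucose-6-phosphate, 0.5 mmol/L β-NADP+, 1.5 U/mL G6PDH) in 50 mmol/L KPB or Tris-HCl pH 7.4. Incubated 37°C, 15 min. Deethylated product quantified by radio-HPLC. Means of duplicates.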

Cytochrome P450 2B6 = biological target: T2, Cytochrome P450 2B6 (Homo sapiens, UniProt P20813); assay: Drug metabolism in […] assessed as CYP2B6-mediated formation of 3-(3-hydroxy-1-{4-[(2-phenyl-1,3-thiazol-4-yl)methoxy]benzyl}-1H-pyrazol-4-yl)propanoic acid at 10 uM after 15 mins by HPLC analysis in presence of NADPH; conditions: 0.25 h; summary of the method: as §5
T2 sequence (P20813 whole entry): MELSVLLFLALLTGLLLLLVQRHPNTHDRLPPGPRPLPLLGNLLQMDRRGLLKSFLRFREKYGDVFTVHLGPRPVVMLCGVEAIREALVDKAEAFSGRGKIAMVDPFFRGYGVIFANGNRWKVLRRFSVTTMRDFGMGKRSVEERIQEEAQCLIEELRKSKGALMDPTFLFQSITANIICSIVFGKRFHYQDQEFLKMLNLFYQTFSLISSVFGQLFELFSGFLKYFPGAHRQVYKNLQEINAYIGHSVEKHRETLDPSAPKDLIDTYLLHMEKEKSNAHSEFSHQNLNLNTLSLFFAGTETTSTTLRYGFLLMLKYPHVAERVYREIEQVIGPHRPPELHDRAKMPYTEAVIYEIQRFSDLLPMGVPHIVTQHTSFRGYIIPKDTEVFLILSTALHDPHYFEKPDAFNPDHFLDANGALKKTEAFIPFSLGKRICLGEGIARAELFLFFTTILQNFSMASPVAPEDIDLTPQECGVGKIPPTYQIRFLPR

Cytochrome P450 2E1 = Cytochrome P450 2E1 (Homo sapiens, UniProt P05181); assay: Drug metabolism in […] assessed as CYP2E1-mediated formation of 3-(3-hydroxy-1-{4-[(2-phenyl-1,3-thiazol-4-yl)methoxy]benzyl}-1H-pyrazol-4-yl)propanoic acid at 10 uM after 15 mins by HPLC analysis in presence of NADPH; conditions: 0.25 h; summary of the method: as §5
[14] = Drug metabolism in human hepatic microsomes assessed as formation of beta-1-O-acyl glucuronide conjugate of sipoglitazar at 100 uM after 4 hrs by HPLC analysis in presence of UDPGA; assay type: ADME, Liver, Microsome; summary of the method: as §2
[15] = Drug metabolism in human hepatic microsomes assessed as formation of alpha-2-O-acyl glucuronide conjugate of sipoglitazar at 100 uM after 4 hrs by HPLC analysis in presence of UDPGA; assay type: ADME, Liver, Microsome; summary of the method: as §2
[16] = Drug metabolism in human hepatic microsomes assessed as formation of 3-(3-hydroxy-1-{4-[(2-phenyl-1,3-thiazol-4-yl)methoxy]benzyl}-1H-pyrazol-4-yl)propanoic acid at 10 uM after 30 mins by LC-MS and LC-MS/MS analysis in presence of gemfibrozil, NADPH and UDPGA; assay type: ADME, Liver, Microsome; conditions: 0.5 h
Summary of the method: (§6)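 Human liver microsomes (0.5 mg protein/mL), 10 μmol/L [14C]sipoglitazar, 5 mmol/L MgCl2, alamethicin 50 μg/mL and UDPGA 5 mmol/L, with or without NADPH-generating system. Gemfibrozil added at 0, 10, 30, 100 or 300 μmol/L final, in 50 mmol/L KPB pH 7.4. Incubated 37°C, 30 min. Acetonitrile quench, then radio-HPLC.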

[17] = Drug metabolism in human hepatic microsomes assessed as formation of 3-[3-ethoxy-1-(4-hydroxybenzyl)-1H-pyrazol-4-yl]propanoic acid] at 10 uM after 30 mins by LC-MS and LC-MS/MS analysis in presence of gemfibrozil, NADPH and UDPGA; assay type: ADME, Liver, Microsome; conditions: 0.5 h; summary of the method: as §6
[18] = Drug metabolism in human hepatic microsomes assessed as elimination of compound at 10 uM after 30 mins by LC-MS and LC-MS/MS analysis in presence of gemfibrozil, NADPH and UDPGA; assay type: ADME, Liver, Microsome; conditions: 0.5 h; summary of the method: as §6
[19] = Drug metabolism in human hepatic microsomes assessed as beta-1-O-acyl glucuronide conjugate of sipoglitazar formation at 10 uM after 30 mins by LC-MS and LC-MS/MS analysis in presence of gemfibrozil and UDPGA; assay type: ADME, Liver, Microsome; conditions: 0.5 h; summary of the method: as §6
[20] = Drug metabolism in human hepatic microsomes assessed as elimination of compound at 10 uM after 30 mins by LC-MS and LC-MS/MS analysis in presence of gemfibrozil and UDPGA; assay type: ADME, Liver, Microsome; conditions: 0.5 h; summary of the method: as §6
[21] = Drug metabolism in cryopreserved primary human hepatocytes assessed as formation of 3-(3-hydroxy-1-{4-[(2-phenyl-1,3-thiazol-4-yl)methoxy]benzyl}-1H-pyrazol-4-yl)propanoic acid at 10 uM after 6 hrs by LC-MS and LC-MS/MS analysis; assay type: ADME, cell-based, Hepatocyte; summary of the method: as §1
[22] = Drug metabolism in cryopreserved primary human hepatocytes assessed as formation of 3-[3-ethoxy-1-(4-hydroxybenzyl)-1H-pyrazol-4-yl]propanoic acid] at 10 uM after 6 hrs by LC-MS and LC-MS/MS analysis; assay type: ADME, cell-based, Hepatocyte; summary of the method: as §1
[23] = Drug metabolism in human hepatic microsomes assessed as formation of 3-(3-hydroxy-1-{4-[(2-phenyl-1,3-thiazol-4-yl)methoxy]benzyl}-1H-pyrazol-4-yl)propanoic acid at 10 uM after 6 hrs by LC-MS and LC-MS/MS analysis in presence of NADPH and UDPGA; assay type: ADME, Liver, Microsome
[24] = Drug metabolism in human hepatic microsomes assessed as formation of 3-[3-ethoxy-1-(4-hydroxybenzyl)-1H-pyrazol-4-yl]propanoic acid] at 10 uM after 6 hrs by LC-MS and LC-MS/MS analysis in presence of NADPH and UDPGA; assay type: ADME, Liver, Microsome
[25] = Drug metabolism in human hepatic microsomes assessed as formation of 3-[3-ethoxy-1-(4-hydroxybenzyl)-1H-pyrazol-4-yl]propanoic acid] at 10 uM after 1 hr by LC-MS and LC-MS/MS analysis in presence of NADPH
[26] = Drug metabolism in human hepatic microsomes assessed as formation of 3-(3-hydroxy-1-{4-[(2-phenyl-1,3-thiazol-4-yl)methoxy]benzyl}-1H-pyrazol-4-yl)propanoic acid at 10 uM after 1 hr by LC-MS and LC-MS/MS analysis in presence of NADPH

Sequence of Cytochrome P450 2E1 (P05181 whole entry): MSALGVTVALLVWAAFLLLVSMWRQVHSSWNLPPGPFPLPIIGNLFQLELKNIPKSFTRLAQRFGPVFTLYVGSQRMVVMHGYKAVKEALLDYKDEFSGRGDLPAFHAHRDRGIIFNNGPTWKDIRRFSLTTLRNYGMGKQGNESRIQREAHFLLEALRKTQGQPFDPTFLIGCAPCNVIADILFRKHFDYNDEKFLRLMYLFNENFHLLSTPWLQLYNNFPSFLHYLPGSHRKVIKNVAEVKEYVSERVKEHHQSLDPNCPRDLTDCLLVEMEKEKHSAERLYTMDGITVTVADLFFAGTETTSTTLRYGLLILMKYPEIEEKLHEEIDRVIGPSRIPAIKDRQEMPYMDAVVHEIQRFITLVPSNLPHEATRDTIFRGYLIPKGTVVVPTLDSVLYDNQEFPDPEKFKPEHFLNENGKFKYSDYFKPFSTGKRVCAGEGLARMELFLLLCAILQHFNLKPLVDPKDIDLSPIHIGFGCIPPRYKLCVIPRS

SMILES	Drug metabolism [1]	Drug metabolism [2]	Drug metabolism (Hepatocyte)	Drug metabolism [3]	Drug metabolism [4]	Stability [5]	Stability [6]	Stability [7]	Stability (Plasma [8])	Drug metabolism [9]	further results
O=C(O)CCc1cn(Cc2ccc(OCc3csc(-c4ccccc4)n3)cc2)nc1O	metabolite_detected	metabolite_detected	metabolite_detected	metabolite_detected	–	–	–	–	–	–	–
CCOc1nn(Cc2ccc(O)cc2)cc1CCC(=O)O	metabolite_detected	metabolite_detected	metabolite_detected	metabolite_detected	–	–	–	–	–	–	–
CCOc1nn(Cc2ccc(OCc3csc(-c4ccccc4)n3)cc2)cc1CCC(=O)O[C@@H]1[C@@H](O)[C@H](O)[C@@H](C(=O)O)O[C@@H]1O	–	–	–	–	metabolite_detected	Stable	Unstable	Unstable	Unstable	metabolite_detected	–
CCOc1nn(Cc2ccc(OCc3csc(-c4ccccc4)n3)cc2)cc1CCC(=O)O[C@@H]1O[C@H](C(=O)O)[C@@H](O)[C@H](O)[C@H]1O	–	–	–	–	metabolite_detected	Stable	Unstable	Unstable	Unstable	metabolite_detected	Stability [10]: Unstable; Stability [11]: Unstable; Stability (Plasma [12]): Unstable; Drug metabolism [13]: metabolite_detected; Drug metabolism (Cytochrome P450 2C8): metabolite_detected; Drug metabolism (Cytochrome P450 2B6): metabolite_not_detected; Drug metabolism (Cytochrome P450 2E1): metabolite_not_detected
CCOc1nn(Cc2ccc(OCc3csc(-c4ccccc4)n3)cc2)cc1CCC(=O)O [SIPOGLITAZAR]	–	–	–	–	–	–	–	–	–	–	Drug metabolism [14]: metabolite_detected; Drug metabolism [15]: metabolite_detected; Drug metabolism [16]: metabolite_not_detected; Drug metabolism [17]: metabolite_not_detected; Drug metabolism [18]: metabolite_not_detected; Drug metabolism [19]: metabolite_not_detected; Drug metabolism [20]: metabolite_not_detected; Drug metabolism [21]: metabolite_detected; Drug metabolism [22]: metabolite_detected; Drug metabolism [23]: metabolite_detected; Drug metabolism [24]: metabolite_detected; Drug metabolism [25]: metabolite_detected; Drug metabolism [26]: metabolite_detected
